Consider 37 sequences from the array DNA melting data of Ke et al. (doi:10.1101/2024.01.08.574731).

A short description of data set [1]: folding enthalpy; higher = less favourable; fluorescence melt of hairpins on a sequencing array, two-state fit. The note with it: sodium 0.088 M. The method, boiled down: (§1)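 Hairpins were imaged by Cy3 fluorescence on a sequenced MiSeq flow cell with annealed Cy3 and quencher oligos, in 50 mM Na-HEPES pH 8.0, 25 mM NaCl, in 2.5 °C steps up to 60 °C. Bootstrapped two-state fits of normalised signals gave melting temperature and folding enthalpy. Four replicates were combined by inverse variance, and fitted temperatures were raised by 9.35 °C to match UV melts.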

The nature of data set [2]: melting temperature; fluorescence melt of hairpins on a sequencing array, two-state fit, raised by 9.35 °C to match UV melts. The note with it: sodium 0.088 M. The procedure, abridged: as §1

As for GAGTTGGGAAACCAACTC (((((((....))))))), the folding enthalpy in data set [1] was -39.4 kcal/mol. Further, the Tm in data set [2] was 62 °C.

Take GTTCGGGGAAACTCGAGC (.(((.(....).))).): in data set [1], the folding enthalpy was -19.7 kcal/mol. The Tm in data set [2] amounted to 35.9 °C.

Regarding GCCGGAGGAAACTTCGGC ((((.((....)).)))), in data set [1], the folding enthalpy was -38.6 kcal/mol. Further, the Tm in data set [2] turned out to be 56.3 °C.

As for GTACTGGAAACAGTAC ((((((....)))))), in data set [1], the folding enthalpy was -36 kcal/mol. Besides, the Tm in data set [2] stood at 54.7 °C.

For the sequence GCGATGCATCGC ((((....)))), the folding enthalpy in data set [1] is -32.1 kcal/mol. Further, the Tm in data set [2] amounted to 59.6 °C.

As for GATGGCGAAAGCCATATC ((((((....)))..))), the folding enthalpy in data set [1] is -10.6 kcal/mol. The Tm in data set [2] turned out to be 52.5 °C.

For GATCTTACCAAGATC ((((((...)))))), the folding enthalpy in data set [1] was -33 kcal/mol. Also, the Tm in data set [2] amounted to 45.6 °C.

For GTTTACGAAAGTACAAAC ((((((....)))..))), the folding enthalpy in data set [1] is -10.6 kcal/mol. Besides, the Tm in data set [2] turned out to be 26.2 °C.

Take GCCAGGGCGAAAGCCGGC (((..(((....)))))): the folding enthalpy in data set [1] was -17.1 kcal/mol. The Tm in data set [2] was 63.3 °C.

In the case of GCCGAGCGAAAGCACTGC ((.(.((....)).).)), the folding enthalpy in data set [1] is -18.8 kcal/mol. The Tm in data set [2] was 36.4 °C.

For CGCCTCGGAAACGATGCG (((.(((....))).))), the folding enthalpy in data set [1] is -48 kcal/mol. Further, the Tm in data set [2] came to 49.9 °C.

Turning to GTTTTGGGAAACTAAAGC (.(((.(....).))).), the folding enthalpy in data set [1] was -16.3 kcal/mol. In addition, the Tm in data set [2] turned out to be 27.3 °C.

For GTAGTTGCGAAAGCATAC (((..(((....)))))), the folding enthalpy in data set [1] was -10.9 kcal/mol. Also, the Tm in data set [2] came out at 31.1 °C.

In the case of GCGAGTGATCGC ((((....)))), the folding enthalpy in data set [1] is -21.9 kcal/mol. Also, in data set [2], the Tm came out at 54.3 °C.

Take GCAAACGGAAACGTCTGC (((.(((....))).))): the folding enthalpy in data set [1] is -25.2 kcal/mol. The Tm in data set [2] was 44.7 °C.

For the sequence GCTTTGGGAAACTGAAGC ((((..(....)..)))), the folding enthalpy in data set [1] was -31.6 kcal/mol. Also, the Tm in data set [2] stood at 35.2 °C.

Take GTTGTCGAAAGACGTAAC ((((((....)))..))): the folding enthalpy in data set [1] was -11.3 kcal/mol. In addition, the Tm in data set [2] was determined as 31.9 °C.

For GCCCAACGAAAGTTGGC (((.(((....)))))), the folding enthalpy in data set [1] was -12.8 kcal/mol. Also, the Tm in data set [2] was 57.1 °C.

For the sequence GCGGCGCGAAAGCTCAGC ((.(.((....)).).)), the folding enthalpy in data set [1] is -19.2 kcal/mol. In addition, the Tm in data set [2] was found to be 56.7 °C.

With GCGTTGCGAAAGCAAAGC ((.((((....)))).)), in data set [1], the folding enthalpy is -30.4 kcal/mol. For the same sequence, the Tm in data set [2] turned out to be 66 °C.

GTAGACTCGAAAGAGTAC (((..(((....)))))): in data set [1], the folding enthalpy was -13.9 kcal/mol. For the same sequence, in data set [2], the Tm was 31.2 °C.

In the case of GAGAACGAAAGTTTGCTC ((((((....)))..))), in data set [1], the folding enthalpy is -16.8 kcal/mol. In addition, the Tm in data set [2] was found to be 28.6 °C.

Turning to GGGTCCGAAAGGAAACCC ((((((....)))..))), the folding enthalpy in data set [1] is -22.8 kcal/mol. In addition, the Tm in data set [2] amounted to 50.2 °C.

Consider GCGTCGGGAAACCGACAC (.(((((....))))).), for which, in data set [1], the folding enthalpy was -11.2 kcal/mol. In data set [2], the Tm came to 48.1 °C.

Take GCCTCACCGAAAGGTGGC (((..(((....)))))): in data set [1], the folding enthalpy was -8.02 kcal/mol. Further, the Tm in data set [2] came out at 48.9 °C.

In the case of GATGGGCGAAAGCCATC (((.(((....)))))), the folding enthalpy in data set [1] is -18.2 kcal/mol. In addition, the Tm in data set [2] stood at 52.5 °C.

For GTAATACGAAAGTAATAC (((.(((....))).))), the folding enthalpy in data set [1] was -20.2 kcal/mol. Also, the Tm in data set [2] came out at 34 °C.

Turning to CGTACGGAAACGTGAACG ((((((....)))..))), the folding enthalpy in data set [1] was -15.1 kcal/mol. Besides, the Tm in data set [2] was 37.4 °C.

Regarding GCACTCCGAAAGGAATGC (((.(((....))).))), in data set [1], the folding enthalpy is -38.6 kcal/mol. Besides, the Tm in data set [2] turned out to be 51.1 °C.

GATCCGATCTCGGATC ((((((....)))))): the folding enthalpy in data set [1] was -40.9 kcal/mol. Besides, the Tm in data set [2] amounted to 62.2 °C.

As to GGCTCCCGAAAGGGGCC (((.(((....)))))), the folding enthalpy in data set [1] was -30.1 kcal/mol. In addition, in data set [2], the Tm came out at 68 °C.

Regarding GTCCGGGGAAACTCGGGC (.(((.(....).))).), in data set [1], the folding enthalpy was -21.4 kcal/mol. Besides, the Tm in data set [2] was determined as 47.8 °C.

Take GCTGGTCGAAAGACGAGC (((.(((....))).))): in data set [1], the folding enthalpy is -54.3 kcal/mol. Besides, in data set [2], the Tm is 54.5 °C.

For CGCTTCGGAAACGAGCG (((.(((....)))))), the folding enthalpy in data set [1] is -27.1 kcal/mol. Moreover, in data set [2], the Tm was determined as 49.3 °C.

Consider GAGTCCGGAAACGGATTC ((.((((....)))).)), for which the folding enthalpy in data set [1] is -24.7 kcal/mol. For the same sequence, the Tm in data set [2] stood at 49.9 °C.

Consider GCTATTCGAAAGAAAAGC (((.(((....))).))), for which the folding enthalpy in data set [1] is -27.9 kcal/mol. Further, in data set [2], the Tm was found to be 39.1 °C.

Regarding GCCATCCGAAAGGAGGC (((.(((....)))))), the folding enthalpy in data set [1] was -22.8 kcal/mol. Besides, the Tm in data set [2] was 57.6 °C.
